Screens deposited in PubChem by several laboratories.
Most compounds without a hit are left out; they make up all but 3.8% or so of the library.
RGS4 block: RGS4 inhibitors, primary screen, cell-based, HEK293 M3R inducible RGS4, calcium flux; hit rate 0.45% among 310,000; Fluo-4 calcium flux; active compounds read high; triggered by carbachol at its EC20; Regulator of G-protein signaling 4 (Homo sapiens), P49798; B-score at 10 µM; AID 463165, 2010;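 active = B-score, a plate-corrected calcium signal, over three deviations above library mean, with baseline fluorescence within five deviations of library mean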;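 also: RGS4 expression induced by doxycycline in cells with stable M3 receptor; B-score is computed from the integrated fluorescence ratio over baseline after carbachol; higher B-score means a larger calcium signal and so more RGS4 inhibition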
Target sequence (P49798 whole entry, looked up): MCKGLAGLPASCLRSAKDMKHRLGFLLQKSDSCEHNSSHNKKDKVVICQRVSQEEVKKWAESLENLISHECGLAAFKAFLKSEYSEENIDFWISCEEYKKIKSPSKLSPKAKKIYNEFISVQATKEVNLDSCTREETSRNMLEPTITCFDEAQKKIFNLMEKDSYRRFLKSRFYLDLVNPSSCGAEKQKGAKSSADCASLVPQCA
RGS4 act: RGS4 potentiators or activators, primary screen, cell-based, HEK293 M3R inducible RGS4, calcium flux | hit rate 0.92% among 310,000 | AID 463111, 2010 | B-score at 10 µM | carbachol calcium flux Fluo4; active compounds read low;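 active = B-score of the integrated calcium signal more than 4 SD below the library mean, with starting fluorescence not abnormally high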;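 also: negative B-score means reduced calcium response which marks RGS4 activation or potentiation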
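Also added: carbachol at ECmax as muscarinic agonist stimulus; Assay system: HEK293 cells with stable M3R and inducible RGS4; Timing: overnight RGS4 induction, 30 min dye load 37 °C, 20 min compound RT; Measured by: Fluo4-AM (2 µM) calcium-flux fluorescence, kinetic read.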
MrgX1 antagonist: antagonists of human MrgX1 receptor, primary screen, HEK293 cells, Fluo-4 calcium flux. BAM8-22 antagonism; active compounds read low. AID 588676, 2011. Mas-related G-protein coupled receptor member X1 (Homo sapiens), Q96LB2. hit rate 1.3% among 310,000. B-score at 10 µM;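 active = calcium-response B-score plate-corrected more than 3 library SD below zero, starting fluorescence within 5 deviations, no agonist response on first addition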;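 also: peak minus trough fluorescence over baseline after final BAM8-22 challenge near maximal dose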
Target sequence (Q96LB2 whole entry, looked up): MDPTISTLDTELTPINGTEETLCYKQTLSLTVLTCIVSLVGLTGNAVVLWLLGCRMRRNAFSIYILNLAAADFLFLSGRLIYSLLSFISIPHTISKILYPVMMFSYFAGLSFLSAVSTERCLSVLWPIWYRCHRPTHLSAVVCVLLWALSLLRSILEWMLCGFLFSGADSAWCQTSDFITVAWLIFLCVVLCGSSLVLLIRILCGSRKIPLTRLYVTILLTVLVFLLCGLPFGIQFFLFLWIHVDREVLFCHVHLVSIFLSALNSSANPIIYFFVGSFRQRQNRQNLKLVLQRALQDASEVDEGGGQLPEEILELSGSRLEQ
MrgX1 agonist: agonists of human MrgX1 receptor, primary screen, HEK293 cells, Fluo-4 calcium flux; Mas-related G-protein coupled receptor member X1 (Homo sapiens), Q96LB2; Fluo-4 calcium fluorescence, agonist mode; active compounds read high; B-score at 10 µM; hit rate 0.44% among 310,000;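 active = calcium response B-score plate-corrected fluorescence ratio at least 3 library SD, with starting fluorescence B-score inside 5 SD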
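Material – MrgX1-expressing HEK293 cells · Input – 15,000 cells seeded per well · Dosing – compound as first of three additions · Times – overnight seeding, then 1 h dark dye loading · Measured by – kinetic Fluo-4 NW fluorescence of intracellular calcium · Read-out – B-scored fluorescence response ratio · Benchmarks – positive and negative control wells on each plate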
MrgX1 allo act: positive allosteric modulators of MrgX1, primary screen, HEK293 cells, Fluo-4 calcium flux; Mas-related G-protein coupled receptor member X1 (Homo sapiens), Q96LB2; FDSS; active compounds read high; B-score at 10 µM; hit rate 0.63% among 310,000; AID 588675, 2011;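 active = plate-corrected calcium response at least 3 library SD above typical, normal starting fluorescence, not activating the receptor alone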;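 also: compound read alongside a low EC10 to EC30 dose of BAM8-22 agonist; peak minus trough fluorescence over baseline measured at the second addition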
Hep lipid drop: inhibitors of hepatocyte lipid droplet formation, primary screen, imaging, high-throughput imaging, BODIPY stain; AID 1656, 2009; AML12 mouse hepatocytes, oleate lipid droplets; hit rate 0.4% among 240,000; inhibition, % at 6.5 µM;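 active = lipid droplet intensity inhibited by at least 50%, with more than 500 cells counted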
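Material – AML12 mouse liver cells · Also added – oleate loading, 100 µM · Compound dosing – 6.5 µM single-point dosing · Times – overnight treatment with compound plus oleate · Measured by – fluorescence imaging, 20x objective, two fields per well · Read-out – percent inhibition of filter-corrected integrated lipid droplet intensity per well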
Hep lipid conf: hepatocyte lipid droplet accumulation inhibitors, confirmation, imaging, AML12 mouse hepatocytes, single concentration, high-content; shares compounds with Hep lipid drop; BODIPY lipid droplet imaging; droplets induced with 100 µM oleic acid; inhibition, % at 5.2 µM; AID 463183, 2010; hit rate 65% among 870;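 active = inhibition of lipid droplet metric at least 50%, with more than 300 cells in each of four replicates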;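 also: plate controls were DMSO with oleic acid for no effect and 5 µM Triacsin-C for full effect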
AML12 tox img: AML12 hepatocyte cytotoxicity, counter-screen for hepatic lipid droplet formation project, imaging, DAPI nuclear morphology imaging; shares compounds with Hep lipid drop; AML12 mouse hepatocytes; active compounds read high; cells fed 100 µM oleate overnight; z-score at 5 µM; hit rate 3% among 870; AID 463200, 2010; in the data active = z-score above about 6.3;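 also: compound exposure lasted overnight at 37 °C before fixation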
AML12 tox ATP: AML12 hepatocyte cytotoxicity, confirmation, cytotoxicity control for hepatic lipid droplet formation project, cell-based, single concentration | shares compounds with Hep lipid drop | AML12 mouse hepatocyte viability, ATP luminescence; cells loaded with 100 µM oleic acid | cytotoxicity, % at 50 µM | 530 tested, under 10 active | AID 463219, 2010;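 active = cytotoxicity above 50% in each of four replicates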;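 also: compound exposure lasted overnight at 37 °C before the ATP read; 0% = DMSO-treated cells and 100% = wells with no cells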
* marks the source's active call; other numbers are inactive results.

How did S=C(NCC1CCCO1)c1ccc(Br)cc1 (configuration not stated) do in these assays?
RGS4 block: inactive; RGS4 act: inactive; MrgX1 antagonist: inactive; MrgX1 agonist: inactive; MrgX1 allo act: inactive; Hep lipid drop: -20.5

Results for C=CCOc1ccc(/C=N/NC(=O)c2cc3c(OC)cc(OC)cc3[nH]2)cc1 ?
RGS4 block: inactive; RGS4 act: -8.13*; MrgX1 antagonist: inactive; MrgX1 agonist: inactive; MrgX1 allo act: inactive; Hep lipid drop: 56.5*; Hep lipid conf: 51.0; AML12 tox img: 2.27

How did COC(=O)c1cc(C)sc1NC(=O)C1CC(=O)NN1Cc1ccccc1 (configuration not stated) do in these assays?
RGS4 block: inactive; RGS4 act: inactive; MrgX1 antagonist: inactive; MrgX1 agonist: inactive; MrgX1 allo act: inactive; Hep lipid drop: 86.3*; Hep lipid conf: 109.5*; AML12 tox img: 0.396; AML12 tox ATP: 4.0

How did CCOC(=O)C1CCN(C(=O)C2(NC(=O)Nc3ccccc3Cl)CCCCC2)CC1 do in these assays?
RGS4 block: inactive; RGS4 act: inactive; MrgX1 antagonist: inactive; MrgX1 agonist: inactive; MrgX1 allo act: inactive; Hep lipid drop: 72.9*; Hep lipid conf: 101.3*; AML12 tox img: 0.0943; AML12 tox ATP: 11.3

Results for CCOC(=O)C1CCN(C(=O)C2(NC(=O)Nc3ccccc3C)CCCCC2)CC1 ?
RGS4 block: inactive; RGS4 act: inactive; MrgX1 antagonist: inactive; MrgX1 agonist: inactive; MrgX1 allo act: inactive; Hep lipid drop: 81.3*; Hep lipid conf: 98.0*; AML12 tox img: -0.276; AML12 tox ATP: 4.9

What do the screens show for `O=C(OCCN1CCCCC1)c1ccccc1Br`?
RGS4 block: inactive; RGS4 act: inactive; MrgX1 antagonist: inactive; MrgX1 agonist: inactive; MrgX1 allo act: inactive; Hep lipid drop: -0.8

How did Oc1c(N=Nc2ccc(F)cc2)ccc2ccccc12 do in these assays?
RGS4 block: inactive; RGS4 act: inactive; MrgX1 antagonist: inactive; MrgX1 agonist: inactive; MrgX1 allo act: inactive; Hep lipid drop: 71.1*; Hep lipid conf: 96.1*; AML12 tox img: 1.03; AML12 tox ATP: 64.2*

How did COc1ccccc1NS(=O)(=O)c1cc(NC(=O)c2cc3ccccc3oc2=O)ccc1C do in these assays?
RGS4 block: inactive; RGS4 act: inactive; MrgX1 antagonist: inactive; MrgX1 agonist: inactive; MrgX1 allo act: inactive; Hep lipid drop: 58.4*; Hep lipid conf: 52.1; AML12 tox img: -0.636

What do the screens show for `CC(=O)c1cnc2ncnn2c1C`?
RGS4 block: inactive; RGS4 act: inactive; MrgX1 antagonist: inactive; MrgX1 agonist: inactive; MrgX1 allo act: inactive; Hep lipid drop: -18.8

Results for CC(=O)Nc1ccc(S(=O)(=O)N2CCC(N3CCCCCC3)CC2)cc1 ?
RGS4 block: inactive; RGS4 act: inactive; MrgX1 antagonist: inactive; MrgX1 agonist: inactive; MrgX1 allo act: inactive; Hep lipid drop: -4.4
